pEC50, pIC50: −log10 of the molar value. Values after ≈ are worked out from the molar mass of the structure shown. Active and inactive are the calls of the source. The rule behind the calls is not given here.
Tests used:
[1] = Clearance in rat liver microsomes at 0.5 uM measured up to 45 mins in presence of NADPH by HPLC-MS/MS analysis; type: ADME, Microsome
[2] = biological target: Voltage-gated inwardly rectifying potassium channel KCNH2 (Homo sapiens, UniProt Q12809); assay: Inhibition of human ERG expressed in CHO cells by Q-patch clamp assay
[3] = tested on: Plasmodium falciparum; assay: Antiplasmodial activity against […] of Plasmodium falciparum NF54 assessed as reduction in female gametocytes activation preincubated for 48 hrs followed by gametocytes activation and measured after 24 hrs by fluorescence based automated inverted microscopic analysis; type: functional, organism-based
How it was run: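 NF54 gametocytes were activated by lowered temperature plus ookinete medium with xanthurenic acid and anti-Pfs25-Cy3 antibody (1/2000 final dilution). Cultures were then kept at 26 °C for 24 h in the dark. Activated females were counted by Cy3 anti-Pfs25 fluorescence, with events gated on size, roundness and fluorescence intensity.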

[4] = tested on: Plasmodium falciparum; assay: Antiplasmodial activity against […] of Plasmodium falciparum NF54 assessed as reduction in male gametocytes activation preincubated for 48 hrs followed by gametocytes activation and measured after 24 hrs by fluorescence based automated inverted microscopic analysis; type: functional, organism-based
How it was run: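 Gametocyte activation was triggered by reduced temperature and ookinete medium containing xanthurenic acid. Male exflagellation centres were detected from a 10-frame video, scoring pixel changes caused by flagellar movement shifting surrounding cells.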

[5] = Permeability of compound by PAMPA
[6] = Clearance in human liver microsomes at 0.5 uM measured up to 45 mins in presence of NADPH by HPLC-MS/MS analysis; type: ADME, Microsome
[7] = biological target: cGMP-dependent protein kinase (Plasmodium falciparum, UniProt W7JX98); assay: Inhibition of Plasmodium falciparum full length N-terminal His-tagged PKG expressed in Escherichia coli RosettaTM 2(DE3) pLysS cells using FAM-GRTGRRNSI-NH2 as substrate preincubated for 30 mins followed by ATP addition and measured after 30 mins by microfluidic mobility shift assay
[8] = tested on: L929; assay: Cytotoxicity against mouse L929 cells assessed as reduction in viability by dual luciferase reporter gene assay; type: ADME, cell-based
[9] = tested on: Plasmodium falciparum; assay: Antiplasmodial activity against Plasmodium falciparum 3D7A erythrocytic stage assessed as reduction in [3H]hypoxanthine incorporation preincubated for 24 hrs followed by [3H]hypoxanthine addition and measured after 24 hrs by microbeta scintillation counting method; type: functional, organism-based
How it was run: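 Nine threefold serial dilutions from 5 μM top concentration. Incubated 24 h at 37 °C under 5% CO2/5% O2/90% N2, then 0.2 μCi [3H]-hypoxanthine per well for another 24 h. Cells harvested on glass fibre filters and counted. Data normalized to compound-free parasitized RBCs; IC50 fitted.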

[10] = Clearance in mouse liver microsomes at 0.5 uM measured up to 45 mins in presence of NADPH by HPLC-MS/MS analysis; type: ADME, Microsome
[11] = Aqueous solubility of compound; settings: buffer
[12] = Lipophilicity, LogD of compound by reverse phase HPLC analysis
[13] = tested on: Plasmodium falciparum; assay: Antiplasmodial activity against Plasmodium falciparum 3D7A erythrocytic stage assessed as reduction in [3H]hypoxanthine incorporation preincubated for 24 to 120 hrs followed by subculture in absence of compound and measured after 21 to 28 days by microbeta scintillation counting method; type: functional, organism-based
How it was run: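 P. falciparum 3D7A cultures were drug-exposed for 120 h, with samples taken every 24 h (24, 48, 72, 96 and 120 h). Viable parasites were quantified by limiting dilution, counting wells with growth after 21 and 28 days by [3H]-hypoxanthine incorporation.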

Sequence of Voltage-gated inwardly rectifying potassium channel KCNH2 (Q12809 whole entry): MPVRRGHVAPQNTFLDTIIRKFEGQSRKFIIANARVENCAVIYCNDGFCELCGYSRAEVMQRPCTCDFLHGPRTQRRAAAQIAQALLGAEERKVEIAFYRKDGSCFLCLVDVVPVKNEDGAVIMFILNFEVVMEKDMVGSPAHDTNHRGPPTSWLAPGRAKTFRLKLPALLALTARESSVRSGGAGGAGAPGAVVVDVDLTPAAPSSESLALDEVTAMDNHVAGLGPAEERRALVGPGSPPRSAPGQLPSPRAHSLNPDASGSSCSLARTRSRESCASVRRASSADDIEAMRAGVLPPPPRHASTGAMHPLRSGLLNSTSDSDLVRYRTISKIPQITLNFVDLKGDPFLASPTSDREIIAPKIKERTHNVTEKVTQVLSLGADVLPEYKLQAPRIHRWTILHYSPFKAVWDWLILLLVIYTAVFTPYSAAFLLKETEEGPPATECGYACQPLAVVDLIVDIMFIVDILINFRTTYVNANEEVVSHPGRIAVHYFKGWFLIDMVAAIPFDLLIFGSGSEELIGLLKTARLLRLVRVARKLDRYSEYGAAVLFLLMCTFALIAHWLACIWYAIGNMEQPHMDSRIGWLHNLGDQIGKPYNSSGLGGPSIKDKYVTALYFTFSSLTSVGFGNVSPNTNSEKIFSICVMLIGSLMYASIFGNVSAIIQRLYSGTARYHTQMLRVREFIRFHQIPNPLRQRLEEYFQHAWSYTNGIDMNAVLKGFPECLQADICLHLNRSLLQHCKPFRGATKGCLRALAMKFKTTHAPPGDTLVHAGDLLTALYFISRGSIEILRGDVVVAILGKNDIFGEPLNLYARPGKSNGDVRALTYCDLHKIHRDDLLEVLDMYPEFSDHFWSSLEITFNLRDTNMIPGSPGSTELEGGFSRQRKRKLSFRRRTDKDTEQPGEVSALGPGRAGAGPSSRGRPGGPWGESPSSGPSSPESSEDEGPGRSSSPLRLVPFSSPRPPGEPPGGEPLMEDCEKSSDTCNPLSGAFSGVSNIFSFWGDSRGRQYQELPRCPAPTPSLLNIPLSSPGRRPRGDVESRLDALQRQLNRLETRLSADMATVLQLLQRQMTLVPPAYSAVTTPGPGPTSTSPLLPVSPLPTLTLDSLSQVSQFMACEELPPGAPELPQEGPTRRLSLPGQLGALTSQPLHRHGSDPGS
Sequence of cGMP-dependent protein kinase (W7JX98 whole entry): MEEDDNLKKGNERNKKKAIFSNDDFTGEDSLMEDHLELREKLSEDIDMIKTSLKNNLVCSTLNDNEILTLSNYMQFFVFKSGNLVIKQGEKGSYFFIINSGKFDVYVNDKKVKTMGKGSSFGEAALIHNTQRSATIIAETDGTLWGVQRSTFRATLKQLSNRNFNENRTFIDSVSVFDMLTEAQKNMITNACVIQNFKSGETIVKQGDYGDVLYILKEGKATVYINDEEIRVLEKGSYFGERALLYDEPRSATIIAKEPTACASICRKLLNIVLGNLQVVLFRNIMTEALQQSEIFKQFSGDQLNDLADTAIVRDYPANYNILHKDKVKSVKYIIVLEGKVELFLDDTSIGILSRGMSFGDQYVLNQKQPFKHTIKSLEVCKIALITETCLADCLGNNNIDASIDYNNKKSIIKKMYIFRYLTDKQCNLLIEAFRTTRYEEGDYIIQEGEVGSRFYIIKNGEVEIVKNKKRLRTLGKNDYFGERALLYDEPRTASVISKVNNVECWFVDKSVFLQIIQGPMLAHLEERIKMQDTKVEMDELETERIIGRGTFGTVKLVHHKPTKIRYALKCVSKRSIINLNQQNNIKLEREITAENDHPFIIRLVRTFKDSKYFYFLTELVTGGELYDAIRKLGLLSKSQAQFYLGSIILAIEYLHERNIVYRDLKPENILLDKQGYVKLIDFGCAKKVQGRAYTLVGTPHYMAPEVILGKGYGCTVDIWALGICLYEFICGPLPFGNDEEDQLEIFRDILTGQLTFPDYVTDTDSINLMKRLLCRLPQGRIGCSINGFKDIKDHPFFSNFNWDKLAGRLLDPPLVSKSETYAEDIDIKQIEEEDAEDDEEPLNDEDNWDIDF

SMILES	CLH [1]	pIC50 [2]	pEC50 [3]	pEC50 [4]	Papp [5]	CLH [6]	pIC50 [7]	pEC50 [8]	pEC50 [9]	CLH [10]	solubility [11]	chromatographic logD [12]	Activity [13]
CN1CCN(c2ccc(Nc3nccc(-c4sc(C5CCNCC5)nc4-c4ccc(F)cc4)n3)cc2)CC1	1.27 mL/min/g	4.88	6.52	6.59	11 ×10⁻⁶ cm/s	0.53 mL/min/g	9.22	5.42	6.15	0.96 mL/min/g	41 µM (≈ 21.7 µg/mL)	2.79	
CN1CCC(C(=O)Nc2nc(-c3ccc(F)cc3)c(-c3ccnc(Nc4ccc(N5CCNCC5)cc4)n3)s2)CC1	0.46 mL/min/g		5.88	6.20	1 ×10⁻⁶ cm/s	0.4 mL/min/g		5.11	5.84	0.48 mL/min/g	11 µM (≈ 6.3 µg/mL)	2.2	
Cc1cc(Nc2nccc(-c3sc(C4CCNCC4)nc3CN3CCCCC3)n2)ccn1					1 ×10⁻⁶ cm/s			4.70	6.72				Active
Fc1ccc(-c2nc(C3CCNCC3)sc2-c2ccnc(Nc3cccnn3)n2)cc1	0.95 mL/min/g				19 ×10⁻⁶ cm/s	0.47 mL/min/g		5.49	6.01	4.42 mL/min/g	123 µM (≈ 53.3 µg/mL)	2.14	
Nc1nc(-c2ccc(F)cc2)c(-c2ccnc(Nc3ccc(N4CCNCC4)cc3)n2)s1	1.98 mL/min/g	4.45	6.72	6.82		0.52 mL/min/g		5.74	5.76	1.47 mL/min/g	24.5 µM (≈ 11 µg/mL)	2.42	
Cc1cc(Nc2nccc(-c3sc(C4CCNCC4)nc3C3CC3)n2)ccn1	1.18 mL/min/g				18 ×10⁻⁶ cm/s	0.4 mL/min/g		5.05	6.57	0.87 mL/min/g	342 µM (≈ 134 µg/mL)	1.99	Active
CCc1nc(N)nc(N)c1-c1ccc(Cl)cc1 [PYRIMETHAMINE]			< 5.00	< 5.00					7.00				
COCCNc1nccc(-c2sc(C3CCNCC3)nc2-c2ccc(F)cc2)n1					30 ×10⁻⁶ cm/s			4.47	< 5.30		235 µM (≈ 97.2 µg/mL)	2.45	
CN1CCN(c2ccc(Nc3nccc(-c4sc(N)nc4-c4ccc(F)cc4)n3)cc2)CC1					26 ×10⁻⁶ cm/s			5.60	< 5.30		8 µM (≈ 3.69 µg/mL)	3.61	
Cc1csc(Nc2nccc(-c3sc(C4CCNCC4)nc3-c3ccc(F)cc3)n2)n1					15 ×10⁻⁶ cm/s			5.66	5.41		40 µM (≈ 18.1 µg/mL)	2.99	
Fc1ccc(-c2nc(N3CCOCC3)sc2-c2ccnc(Nc3ccc(N4CCNCC4)cc3)n2)cc1	0.59 mL/min/g		5.97	5.95	28 ×10⁻⁶ cm/s	0.4 mL/min/g		5.48	5.79	0.48 mL/min/g	38 µM (≈ 19.7 µg/mL)	3.99	
Cc1nc(Nc2nccc(-c3sc(C4CCNCC4)nc3-c3ccc(F)cc3)n2)ccc1F					30 ×10⁻⁶ cm/s			5.28	< 5.30		16 µM (≈ 7.43 µg/mL)	3.96	
Fc1ccc(-c2nc(C3CCNCC3)sc2-c2ccnc(Nc3nncs3)n2)cc1	0.46 mL/min/g	5.60	6.42	6.85	< 1 ×10⁻⁶ cm/s	0.55 mL/min/g		5.55	5.99	0.67 mL/min/g	66 µM (≈ 29 µg/mL)	1.82	
Nc1nccc(-c2sc(C3CCNCC3)nc2-c2ccc(F)cc2)n1					13 ×10⁻⁶ cm/s			4.26	5.66		467 µM (≈ 166 µg/mL)	1.5	
CN1CCC(Nc2nccc(-c3sc(C4CCNCC4)nc3-c3ccc(F)cc3)n2)C1 (stereo not given)					1.7 ×10⁻⁶ cm/s			4.43	5.57		402 µM (≈ 176 µg/mL)	1.14	
Cc1nccc(Nc2nccc(-c3sc(C4CCNCC4)nc3-c3ccc(F)cc3)n2)n1					18 ×10⁻⁶ cm/s			5.60	6.09		47 µM (≈ 21 µg/mL)	2.43	
Fc1ccc(-c2nc(C3CCNCC3)sc2-c2ccnc(N3CCC(N4CCOCC4)CC3)n2)cc1					27 ×10⁻⁶ cm/s			4.81	5.63		251 µM (≈ 128 µg/mL)	2.83	
OC(CNc1nccc(-c2sc(C3CCNCC3)nc2-c2ccc(F)cc2)n1)c1ccncc1 (stereo not given)	0.77 mL/min/g	4.55	4.97	5.44	1 ×10⁻⁶ cm/s	5.8 mL/min/g		4.82		2.08 mL/min/g	225 µM (≈ 107 µg/mL)	1.79	
Fc1ccc(-c2nc(C3CCNCC3)sc2-c2ccnc(Nc3ccn(C4CCNCC4)n3)n2)cc1					3 ×10⁻⁶ cm/s			4.00	5.48		131 µM (≈ 66.1 µg/mL)	1.29	
Cc1cc(Nc2nccc(-c3sc(C4CCNCC4)nc3-c3ccc(F)cc3)n2)on1					12 ×10⁻⁶ cm/s		8.52	5.64	5.58		66 µM (≈ 28.8 µg/mL)	2.61	
Fc1ccc(-c2nc(C3CCNCC3)sc2-c2ccnc(NCC3CCCO3)n2)cc1 (stereo not given)					32 ×10⁻⁶ cm/s			4.77	< 5.30		299 µM (≈ 131 µg/mL)	2.77	
CN(C)CCNc1nccc(-c2sc(C3CCNCC3)nc2-c2ccc(F)cc2)n1					2.4 ×10⁻⁶ cm/s			4.00	5.51		244 µM (≈ 104 µg/mL)	1.07	
Fc1ccc(-c2nc(N3CCCC3)sc2-c2ccnc(Nc3ccc(N4CCNCC4)cc3)n2)cc1	0.81 mL/min/g				27 ×10⁻⁶ cm/s	0.59 mL/min/g	8.70	5.42	6.11	1.56 mL/min/g	54 µM (≈ 27.1 µg/mL)	4.43	
Cc1cc(Nc2nccc(-c3sc(C4CCNCC4)nc3-c3ccc(F)cc3)n2)nn1C					20 ×10⁻⁶ cm/s			5.29	< 5.30		146 µM (≈ 65.6 µg/mL)	2.52	
OCCNc1nccc(-c2sc(C3CCNCC3)nc2-c2ccc(F)cc2)n1					1 ×10⁻⁶ cm/s			4.21	5.39		351 µM (≈ 140 µg/mL)	1.52	
Fc1ccc(-c2nc(C3CCNCC3)oc2-c2ccnc(Nc3ccncn3)n2)cc1					19 ×10⁻⁶ cm/s			4.67	< 5.30		226 µM (≈ 94.3 µg/mL)	1.79	
CCOc1nccc(Nc2nccc(-c3sc(C4CCNCC4)nc3-c3ccc(F)cc3)n2)n1					17 ×10⁻⁶ cm/s			5.68	6.22		35 µM (≈ 16.7 µg/mL)	3.21	
CN1CCN(CCNc2nccc(-c3sc(C4CCNCC4)nc3-c3ccc(F)cc3)n2)CC1					1 ×10⁻⁶ cm/s			4.00	< 5.30		238 µM (≈ 115 µg/mL)	1.34	
C[C@H]1[C@H](OC(=O)CCC(=O)O)O[C@@H]2O[C@@]3(C)CC[C@H]4[C@H](C)CC[C@@H]1[C@@]24OO3 [ARTESUNATE]			< 5.00	< 5.00					7.52				
Fc1ccc(-c2nc(C3CCNCC3)sc2-c2ccnc(N3CCC(N4CCC4)CC3)n2)cc1					7.2 ×10⁻⁶ cm/s			4.59	5.37		114 µM (≈ 54.6 µg/mL)	1.63	

Reference: ChEMBL document CHEMBL4414601 (J Med Chem, 2019)
